Where two headings read alike, the source gives them in different places. Blank lines part the entries; values can stand above or below the compound they belong to.
Key:
panel of 442 kinases [1] = conditions: cited from earlier work
Bcr-Abl (T315I) = Bcr-Abl (T315I) (Homo sapiens, UniProt P00519+P11274, T315I); assay: Cellular antiproliferative activity on mutant Bcr-Abl-T315I-Ba/F3; type: cell-based; conditions: for EC50: read-out: EC50 against T315I mutant; for Fold improvement relative to 3 against T315I mutant Bcr-Abl: relative to compound 3
In short: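 Ba/F3 cells transformed with wild-type or T315I Bcr-Abl were tested for antiproliferative activity, with parental Ba/F3 cells tested alongside. The value is an EC50 from the cellular assay.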

Bcr-Abl (wt) = Bcr-Abl (wt) (Homo sapiens, UniProt P00519+P11274); assay: Cellular antiproliferative activity on wtBcr-Abl-Ba/F3; type: cell-based; conditions: for Selectivity for Bcr-Abl dependent cellular growth: versus parental Ba/F3 cytotoxicity
panel of 442 kinases [2] = assay: KINOMEscan kinase selectivity profiling; type: binding; conditions: 10 μM
[3] = carbonyl group at the 6-position

SMILES: CCN1CCN(Cc2ccc(NC(=O)c3cccc(-c4ccc5nc(NC(=O)C6CC6)sc5n4)c3)cc2C(F)(F)F)CC1 [HG-7-85-01]
Selectivity score S10 (panel of 442 kinases [1]): 0.056

SMILES: CCN1CCN(Cc2ccc(NC(=O)c3ccc(C)c(C#Cc4cnc5[nH]cnc5c4)c3)cc2C(F)(F)F)CC1 [Compound 14]
EC50 (Bcr-Abl (T315I)): < 100 nM

SMILES: CCN1CCN(Cc2ccc(NC(=O)c3ccc(C)c(C#Cc4ccc(C(=O)NC)nc4)c3)cc2C(F)(F)F)CC1 [Compound 6]
Fold less potent EC50 against wild-type Bcr-Abl (Bcr-Abl (wt); [3]): 6 fold
Fold less potent EC50 against T315I Bcr-Abl (Bcr-Abl (T315I); [3]): 6 fold

SMILES: CCN1CCN(Cc2ccc(NC(=O)c3ccc(C)c(C#Cc4cnc5[nH]ccc5c4)c3)cc2C(F)(F)F)CC1 [Compound 12]
Selectivity for Bcr-Abl dependent cellular growth (Bcr-Abl (wt)): up to 1000 fold
Number of kinases with ambit score of less than 10% of the DMSO control (panel of 442 kinases [2]; panel of 442 kinases): 203 kinases
Ambit score of kinase hits (% of the DMSO control) (panel of 442 kinases [2]; hits: ABL, ARG, BLK, PITSLRE, CRIK, FMS/CSFR, DDR1, EphA8, FGFR4, HPK1, JNK2, KIT, LOK, LYN, GCK, MUSK, MYO3B, p38α, p38β, PDGFRα, PDGFRβ, RET, RIPK1, SRC, TAO1, TAO2, TAO3, TIE2): < 0.1%
EC50 (Bcr-Abl (T315I)): < 100 nM

SMILES: CCN1CCN(Cc2ccc(NC(=O)c3ccc(C)c(C#Cc4cccnc4)c3)cc2C(F)(F)F)CC1 [Compound 3]
Selectivity for Bcr-Abl dependent cellular growth (Bcr-Abl (wt)): up to 1000 fold
Number of kinases with ambit score of less than 10% of the DMSO control (panel of 442 kinases [2]; panel of 442 kinases): 193 kinases
Selectivity score S10 (panel of 442 kinases [2]; panel of 442 kinases): 0.427

Other lines, results leading:

Fold improvement relative to 3 against T315I mutant Bcr-Abl (Bcr-Abl (T315I)): ~8 fold
SMILES: CCN1CCN(Cc2ccc(NC(=O)c3ccc(C)c(C#Cc4ccc(NC(=O)C5CC5)nc4)c3)cc2C(F)(F)F)CC1 [Compound 5]

Fold improvement relative to 3 against T315I mutant Bcr-Abl (Bcr-Abl (T315I)): ~8 fold
SMILES: CCN1CCN(Cc2ccc(NC(=O)c3ccc(C)c(C#Cc4ccc(NC(C)=O)nc4)c3)cc2C(F)(F)F)CC1 [Compound 4]

Reference: PMC2901992 (Bioorganic & medicinal chemistry letters, 2010)
